Experimental data collected from several papers.
Compare with care: the assays were run in different laboratories.
Target: Mitogen-activated protein kinase kinase kinase 7 (MAP3K7, Homo sapiens, UniProt O43318)
Residues used in one study (O43318 1-606): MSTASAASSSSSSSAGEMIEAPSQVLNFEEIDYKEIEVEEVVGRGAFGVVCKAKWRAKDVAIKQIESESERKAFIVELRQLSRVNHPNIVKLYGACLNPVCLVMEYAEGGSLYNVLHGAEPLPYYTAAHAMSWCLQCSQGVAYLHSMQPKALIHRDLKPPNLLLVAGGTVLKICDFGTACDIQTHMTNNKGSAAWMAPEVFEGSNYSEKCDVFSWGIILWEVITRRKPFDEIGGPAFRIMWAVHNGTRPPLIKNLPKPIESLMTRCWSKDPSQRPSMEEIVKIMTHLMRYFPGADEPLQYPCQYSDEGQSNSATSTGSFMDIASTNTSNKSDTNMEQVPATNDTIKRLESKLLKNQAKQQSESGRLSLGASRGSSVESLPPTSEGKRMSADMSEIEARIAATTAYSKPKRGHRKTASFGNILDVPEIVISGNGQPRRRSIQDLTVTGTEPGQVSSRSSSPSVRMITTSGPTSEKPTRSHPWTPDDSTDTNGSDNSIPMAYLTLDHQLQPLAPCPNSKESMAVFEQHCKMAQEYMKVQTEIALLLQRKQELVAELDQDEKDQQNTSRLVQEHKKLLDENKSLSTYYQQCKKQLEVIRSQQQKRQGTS

SMILES	read-out	mode	technique	concentration	measurement	result
CN1CCN(C(=O)c2ccc(NC(=O)Nc3ccc(N(C)c4ccnc(Nc5ccc(CS(C)(=O)=O)cc5)n4)cc3)cc2)CC1	binding		competition with immobilised ligand	1 µM	remaining binding	25%
CC#CC(=O)N1CCC[C@H]1c1nc(-c2ccc(C(=O)Nc3ccccn3)cc2)c2c(N)nccn12	enzyme activity	inhibitor		1 µM	inhibition	12%
C[C@H]1CC[C@H](n2c3cnccc3c3cnc(Nc4ccc5c(n4)CCN(C(=O)CO)C5)nc32)CC1	binding		competition with immobilised ligand	1 µM	remaining binding	47%
Cc1cc(O)c(-c2ccc([C@@H](C)CN(C)C)cc2)c2c1[nH]c(=O)c1sccc12	enzyme activity	inhibitor		0.1 µM	inhibition	-18.1%
CS(=O)(=O)c1ccccc1Nc1nc(Nc2ccnc(CO)c2)ncc1Cl	enzyme activity	inhibitor		1 µM	remaining activity	70.7%
C=CC(=O)N1CCC([C@@H]2CCNc3c(C(N)=O)c(-c4ccc(Oc5ccccc5)cc4)nn32)CC1	enzyme activity	inhibitor		1 µM	inhibition	19%
CS(=O)(=NC#N)c1ccccc1Nc1nc(Nc2ccc(CO)nc2)ncc1Cl (centres unmarked)	enzyme activity	inhibitor		1 µM	remaining activity	55.8%
CCCCC(=O)Nc1ccc(-c2ccc3ncn(CCC)c(=O)c3c2)cn1	binding		competition with immobilised ligand	0.5 µM	remaining binding	87%
